Test system: MS2 coat protein
Assay: apparent Kd, MS2 coat protein; higher = weaker binding; RNA-MaP array
Outline: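 The designed RNAs, transcribed from sequenced DNA templates on an Illumina sequencing chip, were incubated with fluorescently labeled MS2 coat protein at room temperature. Protein ranged from 1.5 nM to 3 μM, with 0.8–1.5 h incubation at the lowest and 10–20 min at the highest concentrations, in Tris-HCl pH 7.5 buffer with KCl, MgCl2, BSA, DTT, tRNA and Tween20, with or without input ligand. The median of per-cluster binding-curve fits gives the apparent Kd, and designs measured on fewer than 10 clusters were excluded.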

[1] = designed as: ON switch for flavin mononucleotide, no ligand
[2] = ligand present: flavin mononucleotide, designed as: ON switch for flavin mononucleotide
[3] = designed as: OFF switch for flavin mononucleotide, no ligand
[4] = ligand present: flavin mononucleotide, designed as: OFF switch for flavin mononucleotide

For “AAAUACGUAAAACAUGAGGAUCACCCAUGUACAUUUAUUACCAGAAGGAGCGCUAAAAGUACCAGCUAGGAUAUGGGAAGCAAC”, which “apparent Kd” value [1] is on record?
The value was 8.05 nM.

What about the “apparent Kd” value [2] of the same sequence?
Its value is 5.83 nM.

For “ACAUGAGGAUCACCCAUGUUCACGGUUCACGAAGUCUAAAGCUAGGAUAUCAUUGGGUGGGCGCAUGAGAAGGAGCUUCCCGUA”, which “apparent Kd” value [1] is on record?
Its value is 70.1 nM.

What about the “apparent Kd” value [2] of the same sequence?
The value was 44.3 nM.

For “UGUAUCUCGCAGAAGGCAGGUUAAGCAACAAACUGAGGAUAUGCGUAUACAUGAGGAUCACCCAUGUUCACUGAUCGCAAAUUC”, which “apparent Kd” value [3] is on record?
The value was 14.8 nM.

And the “apparent Kd” value [4]?
The value was 102 nM.

Which results are given for “GUCAGGUGGACAGGAUAUCGUGCUCGUAGACAUGAGGAUCACCCAUGUUCGCUCUUCUUCGGCAUCGAGAAGGGUCUCCAAUCU”?
apparent Kd [3]: 34.8 nM; apparent Kd [4]: 35.8 nM

Which results are given for “GGCGCGGCAGGAUAUGGAUGACGUGACAUGAGGAUCACCCAUGUGCUUAGAUCAUUCGUACCAGAAGGGCCCGCAG”?
apparent Kd [3]: 4.29 nM; apparent Kd [4]: 4.3 nM

For “ACACGCUAAGGAUAUACAUGAGGAUCACCCAUGUUAAAAGUUAAAUAGGAAUGAUACCGUAGAAGGUAGGAUGA”, which “apparent Kd” value [3] is on record?
Its value is 13.2 nM.

And the “apparent Kd” value [4]?
The value was 11.4 nM.

How did the “apparent Kd” value [1] turn out when “GAAUACGUCAUGAUGAACAUGAGGAUCACCCAUGUAGUGCCUUAGGAUAUGCUACGAUUACUGCCGCAGAAGGAAGUGCAAGAA” was run?
Its value is 44.1 nM.

What about the “apparent Kd” value [2] of the same sequence?
Its value is 28.4 nM.

How did the “apparent Kd” value [3] turn out when “AAAUGGGAGGUACGCACCACUACAUGAGGAUCACCCAUGUAUAGAAGGCAGGUCUGGACUCGUCCUGAGGAUAUAUGAUUUGAC” was run?
Its value is 17.9 nM.

And the “apparent Kd” value [4]?
The value was 16.5 nM.

Which “apparent Kd” value [3] does the source give for “AGUGUAAUAUAAGGAUAUAACCGCACAAGAAUGUUAGAAGGUAUUUUACAUGAGGAUCACCCAUGUGAAUGUAGUCCUCACUAU” here?
The value was 9.6 nM.

And the “apparent Kd” value [4]?
The value was 10.5 nM.

What does the source list for “UCAGUUCAAGGAUAUACAUGAGGAUCACCCAUGUACCGCAAUGUAGAAAAGUGACGUAGUAGAAGGUGAAACGA”?
apparent Kd [3]: 23.6 nM; apparent Kd [4]: 21 nM

For “AGUAACGGAACAUGAGGAUCACCCAUGUCAAAAGAUAAGACAAAGGAUAUCAGAUAAAGACCAAAUGAGAAGGUUGGAAGACAA”, which “apparent Kd” value [1] is on record?
Its value is 43 nM.

And the “apparent Kd” value [2]?
The value was 31.4 nM.

For “UAAAUCUUACAACACAUGAGGAUCACCCAUGUACGGGCGGGAUAGGAUAUCGAAAUGGUCUCAAACGAGAAGGAUCCUUCUUAU”, which “apparent Kd” value [1] is on record?
The value was 46.7 nM.

And the “apparent Kd” value [2]?
The value was 27.8 nM.

With “AACAGAAGGCAAGGAUAUAAGGGACCCCCAACAUGAGGAUCACCCAUGUUCUAUGAGGCCGAAUUUUAGAAGGUGCGGGACUAG” as the sequence, how does the “apparent Kd” value [1] read?
Its value is 43.9 nM.

What about the “apparent Kd” value [2] of the same sequence?
Its value is 32.2 nM.

With “UAUGUACGUAGGGACAUGAGGAUCACCCAUGUGGUCCGUAUUAGAAGGACGAAUACCGAUAAAACGUAGGAUAUAAUAACUCCG” as the sequence, how does the “apparent Kd” value [3] read?
The value was 134 nM.

And the “apparent Kd” value [4]?
The value was 148 nM.

Which results are given for “CCUUAGAUACAUGAGGAUCACCCAUGUCACCAGCAACCUGACGAGGAUAUAUAGGCCAAAUAACUAUAGAAGGCGUUGACCCAA”?
apparent Kd [1]: 20.5 nM; apparent Kd [2]: 12.4 nM

How did the “apparent Kd” value [3] turn out when “CUACUCAUAGGAUAUGAAGCCCGAGACAUGAGGAUCACCCAUGUAUGAUCUACUGUGCGCUCAGAAGGAUGCAGUA” was run?
The value was 23.9 nM.

What about the “apparent Kd” value [4] of the same sequence?
Its value is 13.4 nM.

Which results are given for “AGAAUGUCAGGAUAUACUCGCUAUGUCGCCAAGUCACGCCGACAUGAGGAUCACCCAUGUAGAAGGGACAAGUA”?
apparent Kd [3]: 12.9 nM; apparent Kd [4]: 11.7 nM

“UUGAUAGCAGGAUAUACAUGAGGAUCACCCAUGUACAGGCAAAAGGGAACUGACCCACGUAGAAGGGCUUCGCA” was tested. Which “apparent Kd” value [3] did it give?
Its value is 10.8 nM.

And the “apparent Kd” value [4]?
The value was 21 nM.

Which results are given for “CAUAGAGCUAAGAAGGCGUACGGAGACAGCAUACGAGGAUAUUAACGUCCAUGAACAUGAGGAUCACCCAUGUCGAAAACCAAA”?
apparent Kd [1]: 8.42 nM; apparent Kd [2]: 8.15 nM

Which “apparent Kd” value (designed as: ON switch for tryptophan, no ligand) does the source give for “UAGAAACGUACGGCCGCCACUCGGAAUUGGCUCAGACCAUACGUACAUGAGGAUCACCCAUGUUAGAGGACCGGGUAUAAUCUAA” here?
The value was 26.7 nM.

What about the “apparent Kd” value (ligand present: tryptophan, designed as: ON switch for tryptophan) of the same sequence?
Its value is 20.3 nM.

For “GGACGUGGGCAGGAUAUGCGAAUUGAUUGAGCGGCAGAAGGGCCUACAUGAGGAUCACCCAUGUAGAUGCUUAC”, which “apparent Kd” value [3] is on record?
The value was 5.4 nM.

And the “apparent Kd” value [4]?
The value was 11.7 nM.

Which “apparent Kd” value [1] does the source give for “UUACGGCCGGAAGGAUAUUGUGGCUCCGGAGUAACAUGAGGAUCACCCAUGUGAAUCAAACACAACAAGAAGGUCCCAAAUAGG” here?
Its value is 15.9 nM.

And the “apparent Kd” value [2]?
The value was 15.5 nM.

Which results are given for “GGGCGACAUGAGGAUCACCCAUGUGUCGAUACCAGUAUGAAUUUCUACCCUUGGCAGCGACGACACGGUUAUUUGUGCACUUCGA”?
apparent Kd (designed as: ON switch for theophylline, no ligand): 81.8 nM; apparent Kd (ligand present: theophylline, designed as: ON switch for theophylline): 200 nM

Which results are given for “UCACAACUAGGAUAUUUAGUGCUAUACAUGAGGAUCACCCAUGUCGUGUGCACUAGUACGAAAGAAGGAGUUAUCG”?
apparent Kd [3]: 5.09 nM; apparent Kd [4]: 5.21 nM

With “AGCGCGAAUAGAUCCAAAGUUAUUAGUGAGCGAGGACCGGUACGGCCGCCACUCGUGGCUCUACAUGAGGAUCACCCAUGUACAU” as the sequence, how does the “apparent Kd” value (designed as: OFF switch for tryptophan, no ligand) read?
Its value is 354 nM.

And the “apparent Kd” value (ligand present: tryptophan, designed as: OFF switch for tryptophan)?
The value was 432 nM.

Which results are given for “UAGAAUUAAGGAUAUACAGGAUCCGUACAAAUAUUGAUAGGACAUGAGGAUCACCCAUGUAGAAGGUAAGGCAG”?
apparent Kd [3]: 21.1 nM; apparent Kd [4]: 17.2 nM

Reference: the EternaBench riboswitch data
